Screening results from PubChem.
NPY1 pot ag: human NPY-Y1 potentiation or agonism, primary screen; P25929; NPY-Y1 expressing cells, potentiator/agonist activation; activation, % at 3.6 µM; actives 0.37% (n = 220,000); AID 1304; in the data active = activation above about 33%, passing the limit was not always enough;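 note: cells stimulated with NPY at EC10 then isoproterenol at EC100; 0% = low agonist plus stimulus and 100% = saturating agonist plus stimulus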
Target sequence (P25929 whole entry, looked up): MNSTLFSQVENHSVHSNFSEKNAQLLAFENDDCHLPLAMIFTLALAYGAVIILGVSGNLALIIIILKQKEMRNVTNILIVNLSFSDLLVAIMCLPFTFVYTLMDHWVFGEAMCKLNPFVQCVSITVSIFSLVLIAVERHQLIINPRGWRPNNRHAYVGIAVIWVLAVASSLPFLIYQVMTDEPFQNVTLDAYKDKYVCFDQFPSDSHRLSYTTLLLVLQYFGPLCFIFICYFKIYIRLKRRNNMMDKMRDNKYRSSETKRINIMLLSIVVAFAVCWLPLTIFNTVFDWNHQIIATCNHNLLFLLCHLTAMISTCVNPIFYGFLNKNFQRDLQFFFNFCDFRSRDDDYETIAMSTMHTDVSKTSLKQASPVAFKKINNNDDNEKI
NPY-Y2 antag: NPY-Y2 (human) receptor antagonism | P49146 | NPY-Y2 expressing cells, antagonist mode | inhibition, % at 2.7 µM | actives 0.99% (n = 140,000); in the data active = inhibition above about 17%;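 note: 0% = vehicle with agonist challenge and 100% = reference antagonist with challenge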
Insulin prom up: MIN6 insulin promoter up-regulation. actives 0.3% (n = 190,000). MIN6 insulin promoter-GFP reporter, high-content imaging; stronger effect = higher value. z-score at 5 µM;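 active = z-score above 3 at 5 µM with at least 500 cells counted in the well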
INS promoter inh: TRM-6 insulin promoter activity inhibition | inhibition, % at 2 µM | TRM-6 cells, insulin promoter-eGFP reporter, imaging; reporter expression induced with tamoxifen | actives 0.9% (n = 130,000);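 active = inhibition above the mean plus 3 SD, with well images judged a real hit on visual review, cut at about 60% in these data, passing the limit was not always enough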
NPY-Y1 antag: NPY-Y1 (human) receptor antagonism. inhibition, % at 3.6 µM. AID 1040. HEK293-CNG Y1 cells, membrane potential fluorescence; NPY at EC95, then isoproterenol. P25929. actives 1% (n = 200,000);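 active = inhibition above the campaign mean inhibition of all tested compounds plus 3 SD, cut at about 20% in these data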;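 note: 0% = DMSO wells given NPY plus isoproterenol and 100% = isoproterenol alone without NPY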
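material = HEK293 cells with Y1 receptor plus CNG channel | also added = NPY 25 nM then isoproterenol 1 µM plus Ro 20-1724 25 µM | schedule = dye 3 h, compound 60 min room temperature, stimulation 45 min | measured by = membrane potential fluorescence | benchmarks = high control isoproterenol alone, low control NPY with isoproterenol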
NPY2 pot ag: potentiates or activates human NPY-Y2 receptor; P49146; cells expressing NPY-Y2, potentiator/agonist read-out; activation, % at 3.6 µM; actives 0.45% (n = 220,000); AID 1359; in the data active = activation above about 27%;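 note: cells stimulated with NPY near EC25 plus isoproterenol at EC100; 0% = vehicle plus submaximal agonist and 100% = vehicle plus saturating agonist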
NPY1 antag ctr: human NPY-Y1 antagonism in NPY-Y2 counter-screen; cell-based NPY-Y1 antagonism counterscreen; shares compounds with NPY-Y2 antag; inhibition, % at 3.6 µM; actives 19% (n = 710); in the data active = inhibition above about 20%;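 note: cells challenged with NPY then isoproterenol with cAMP sensed through a CNG channel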
NPY2 antag conf: confirmation of human neuropeptide Y receptor Y2 antagonists. HEK293 NPY-Y2 CNG channel, membrane potential fluorescence. actives 32% (n = 710). inhibition, % at 2.8 µM. shares compounds with NPY-Y2 antag;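 active = mean inhibition of triplicate wells above the hit cutoff set in the primary screen, cut at about 17% in these data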;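 note: 0% = DMSO with NPY challenge and 100% = BIIE0246 high control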
* marks the source's active call; other numbers are inactive results; nt = no result given. Hits are enriched below; roughly 2.5% of the tested compounds scored in any of these assays.

SMILES	NPY1 pot ag	NPY-Y2 antag	Insulin prom up	INS promoter inh	NPY-Y1 antag	NPY2 pot ag	NPY1 antag ctr	NPY2 antag conf
COc1ccc(C(=O)c2no[n+]([O-])c2C(=O)c2ccc(OC)cc2)cc1	-24.9	9.1	-0.05	18.2	2.4	-20.8	nt	nt
CCC(C)(C(=O)NC1CCCCC1)N(Cc1ccco1)C(=O)c1ccccn1 (configuration not stated)	-19.7	17.4*	nt	25.0	13.7	-19.0	12.1	9.1
C/C(N)=C(/C#N)C(=O)COC(=O)c1ccccc1Oc1ccccc1	0.0	nt	0.13	nt	2.1	6.9	nt	nt
CCOC(=O)c1cc(=O)n2nc(-c3ccccc3F)nc2s1	3.6	0.0	0.98	85.7*	-0.5	-0.7	nt	nt
C=CC(C)Sc1nc2c(c(=O)n(C)c(=O)n2C)n1Cc1ccccc1Cl (configuration not stated)	-5.0	18.0*	0.87	nt	4.7	14.2	-1.6	10.4
Cc1ccc(N2C(=O)c3ccccc3C2C(=O)c2cc(C)ccc2O)cc1 (configuration not stated)	8.5	27.4*	0.14	23.1	-1.8	17.8	34.7*	37.6*
Cc1cccc(-n2ccnc2SCC(=O)N2CCCc3ccccc32)c1C	-87.7	21.0*	-0.61	nt	17.8	-23.5	15.9	47.0*
CCCn1c2ccccc2c2cc(C(=O)O)ccc21	-16.9	19.3*	0.63	nt	7.0	-12.2	5.1	7.7
Cc1cnc(Sc2ncccc2[N+](=O)[O-])nc1	12.2	2.4	nt	-2.6	-1.3	3.1	nt	nt
Cc1ccsc1/C=N/NC(=O)c1ccncc1	10.0	nt	-1.21	18.5	-1.4	3.6	nt	nt
O=C(Nc1ccc(Oc2ccc(NC(=O)Nc3ccccc3Cl)cc2)cc1)Nc1ccccc1Cl	11.8	nt	0.24	nt	nt	-15.8	nt	nt
O=C(NC(NC(=S)Nc1cccc(C(=O)O)c1)C(Cl)(Cl)Cl)OCc1ccccc1 (configuration not stated)	-12.7	2.4	-0.03	33.3	-3.3	-3.4	nt	nt
O=C(/C=C/c1ccc2c(c1)OCO2)NCCSCc1ccc(Cl)cc1Cl	-6.9	18.9*	0.32	13.3	14.3	-18.8	15.3	15.5
Cc1cccc(N2CCN(C(=O)Cn3cccc3)CC2)c1C	11.8	2.0	0.06	nt	2.0	5.4	nt	nt
COc1ccccc1OCCC(=O)Nc1nc(C)cs1	8.0	nt	0.9	nt	nt	10.7	nt	nt
Cc1ccc(/C=N/n2nnnc2N)cc1[N+](=O)[O-]	-24.9	1.3	0.34	nt	-4.0	-6.4	nt	nt
COc1ccc(OC)c(NC(=O)COC(=O)c2c3c(nc4ccccc24)CCCC3)c1	-30.9	11.1	-0.34	30.0	8.4	-13.3	nt	nt
COC(=O)C1=C2SC(C)C(=O)N2C(N)=C(C#N)C1c1cc(OC)c(OC)c(OC)c1 (configuration not stated)	-7.3	2.0	1.45	nt	3.4	12.5	nt	nt
CC(=O)/C(=N/Nc1ccccc1)Sc1nnc(C(O)c2ccccc2)n1-c1ccccc1 (configuration not stated)	5.8	-0.5	-0.28	nt	-1.1	9.4	nt	nt
O=C(C1CCN(Cc2ccc(Cl)cc2)CC1)N1CCN(C(c2ccccc2)c2ccccc2)CC1	-28.5	20.4*	0.68	nt	3.3	-3.7	9.1	32.0*
Cc1cc(Br)cc(C)c1OCCCCN(C)C	6.2	5.2	-0.08	-16.7	-0.4	-8.3	nt	nt
COc1cc(SC)ccc1C(=O)NCCOc1ccc(C)c(C)c1	1.8	15.2	-0.1	nt	12.4	-12.5	nt	nt
O=C(CN(Cc1ccc2c(c1)OCO2)C(=O)CSc1nc2ccccc2o1)NC1CCCCC1	-4.5	17.5*	0.32	-35.7	13.3	-17.3	16.0	18.8*
Cc1ccccc1N1C(=O)c2ccccc2N2C(=O)c3ccccc3C12 (configuration not stated)	-9.1	22.7*	1.02	-16.7	12.0	-17.0	4.8	6.9
COc1ccc(CCNC(=O)c2sc3ccccc3c2Cl)cc1OC	-10.0	26.1*	0.34	nt	10.9	-16.0	11.1	11.2
SMILES	NPY1 pot ag	NPY-Y2 antag	Insulin prom up	INS promoter inh	NPY-Y1 antag	NPY2 pot ag	NPY1 antag ctr	NPY2 antag conf
O=S(=O)(c1ccc(Cl)cc1)N1CCC(O)(CN2CCN(Cc3ccccc3)CC2)CC1	3.1	nt	-0.65	nt	1.9	-1.9	nt	nt
COC(=O)C(C)N(C(=O)c1ccc(C(=O)c2ccccc2)cc1)c1c(C)cccc1C (configuration not stated)	-12.7	18.6*	nt	-50.0	7.1	-8.3	5.7	3.1
Cc1ccc(Cc2nnc3n(-c4ccccc4)nc(C(=O)c4ccccc4)n3c2=O)cc1	-59.2	17.2*	nt	0.0	5.2	-6.5	40.4*	67.4*
CCCN(CCC)CCOc1cc(C)ccc1C(C)C	-15.9	27.1*	-0.05	21.4	28.2*	-5.5	nt	nt
Clc1ccc(CSc2cc3c(nn2)-c2ccccc2CC3)cc1Cl	-50.3	19.6*	0.35	3.3	15.7	-23.7	19.9	35.8*
COc1ccccc1NC(=O)c1ccc(-c2ccc(Br)cc2)o1	-86.1	20.6*	1.27	50.0	18.5	-43.2	21.0*	43.0*
COc1cc(NC(=O)C/C(C)=N/NC(=O)c2cccc(O)c2)c(OC)cc1Cl	-16.9	2.3	0.08	7.1	-0.6	2.5	nt	nt
Cc1cccc(NC(=O)CSc2nc3ccccc3o2)c1	-27.8	22.4*	0.5	3.6	11.3	-12.5	7.8	7.7
Cc1cccc(-c2nnc3sc(-c4ccccc4C)nn23)c1	-39.7	18.6*	-3.32	33.3	7.5	-9.3	7.1	13.4
CC1CCCN(C(=O)Cc2cn(Cc3cccc(Cl)c3)c3ccccc23)C1 (configuration not stated)	-4.8	17.4*	-0.21	-16.0	10.4	-22.4	4.9	4.5
Cc1ccc(C(=O)N2CCN(c3ccc(NC(=S)NC(=O)c4cccs4)cc3)CC2)cc1	8.0	nt	nt	-52.9	-1.6	9.8	nt	nt
Cc1ccc(-c2nc(-c3ccc(Cl)cc3)sc2CC(=O)O)c(C)c1	-28.9	nt	0.33	nt	19.2	-40.4	nt	nt
CC(C)COP(=O)(OCC(C)C)C(Nc1ccccc1)c1ccc2c(c1)OCO2 (configuration not stated)	-6.0	19.7*	-2.19	nt	17.1	13.0	10.9	6.2
